The values that follow come from ChEMBL document CHEMBL1671761, “Preclinical characterization of BI 201335, a C-terminal carboxylic acid inhibitor of the hepatitis C virus NS3-NS4A protease” (Antimicrob Agents Chemother, 2010).

Data set [1] can be described thus: Inhibition of HCV 1a NS3/4A protease. As to conditions: read-out: Ki(app). Also on record: species or system Hepatitis C virus subtype 1a. The method in brief:
(§1)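 Substrate was 5 μM anthranilyl-DDIVPAbu[C(O)-O]AMY(3-NO2)TW-OH in 50 mM Tris pH 8.0, 0.25 M citrate, 0.01% dodecylmaltoside, 1 mM TCEP, 5% DMSO. Run at 23°C for 60-70 min, stopped with MES pH 5.8, read by product fluorescence. IC50 converted to apparent Ki via IC50=Ki(1+[S]/Km). Mean ± SD, ≥3 experiments.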

The test system of data set [2] is Hepatitis C virus. As to the kind of experiment: Inhibition of HCV 1b NS3/4A protease. The note with it: read-out: Ki(app). Also on record: species or system Hepatitis C virus subtype 1b. Summed up:
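Full-length NS3 coexpressed with the 54-residue NS4A, 0.5 nM (2.5 nM for genotype 1a). Substrate was 5 μM anthranilyl-DDIVPAbu[C(O)-O]AMY(3-NO2)TW-OH in 50 mM Tris pH 8.0, 0.25 M citrate, 0.01% dodecylmaltoside, 1 mM TCEP, 5% DMSO. Run at 23°C for 60-70 min, stopped with MES pH 5.8, read by product fluorescence. IC50 converted to apparent Ki via IC50=Ki(1+[S]/Km). Mean ± SD, ≥3 experiments.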

Data set [3] can be described thus: Inhibition of HCV 2a NS3/4A protease. Also on record: species or system Hepatitis C virus subtype 2a. As to conditions: read-out: Ki(app). Summed up:
as §1

A short description of data set [4]: Inhibition of HCV 2b NS3/4A protease. Also on record: species or system Hepatitis C virus subtype 2b. As to conditions: read-out: Ki(app). Summed up: as §1
The nature of data set [5]: Inhibition of HCV 3a NS3/4A protease. The note with it: read-out: Ki(app). Also on record: species or system Hepatitis C virus subtype 3a. The method in brief: as §1
A short description of data set [6]: Inhibition of HCV 4a NS3/4A protease. Also on record: species or system Hepatitis C virus subtype 4a. As to conditions: read-out: Ki(app). Summed up:
as §1

A short description of data set [7]: Inhibition of HCV 6a NS3/4A protease. Also on record: species or system Hepatitis C virus subtype 6a. The note with it: read-out: Ki(app). The method in brief: as §1
In the next data set the target is Neutrophil elastase (Homo sapiens, UniProt P08246). As to the kind of experiment: Inhibition of human leukocyte elastase after 60 mins fluorescence assay.
For a further data set, the target named is Cathepsin B (Homo sapiens, UniProt P07858). Nature of the data set: Inhibition of human CatB after 60 mins fluorescence assay.
A short description of data set [8]: Binding affinity to HCV 5a NS3/4A protease. Also on record: species or system Hepatitis C virus subtype 5a. As to conditions: read-out: Ki(app). The method in brief:
as §1

In a further data set the test system is Huh-7. As to the kind of experiment: Cytotoxicity activity against human HuH7 cells by MTT assay. The format is functional. The method in brief: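 MTT assay in proliferating Huh-7 cells exposed 72 h to serial inhibitor dilutions; formazan read at 570 nm. CC50 taken from percent inhibition.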
On the technique in general: Tetrazolium dyes change colour on reduction, which living cells bring about.

Data set [9] has as its system Hepatitis C virus. Nature of the data set: Antiviral activity against HCV 1a infected in Huh7 cells assessed as inhibition of viral replication after 72 hrs by RT-PCR. As to conditions: subtype 1a, Huh-7, 72 h. The format is functional, organism-based, Hepacivirus hominis. The method in brief:
(§2)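 Huh-7-derived subgenomic replicon cells of genotype 1a or 1b, grown in DMEM/10% FBS with G418. Replicon RNA was quantified by TaqMan real-time RT-PCR against an in vitro-transcribed RNA standard curve and normalized to total RNA (RiboGreen).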

Data set [10] deals with Hepatitis C virus. As to the kind of experiment: Antiviral activity against HCV 1b infected in Huh7 cells assessed as inhibition of viral replication after 72 hrs by RT-PCR. The format is functional, organism-based, Hepacivirus hominis. As to conditions: genotype 1b, Huh-7, 72 h. The method in brief: as §2
A short description of data set [11]: Apparent permeability from apical to basolateral side in human Caco2 cells. The format is ADME, cell-based. The note with it: Caco-2, read-out: permeability. Summed up:
(§3)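 Caco-2 monolayers were differentiated 23-25 days on Transwell inserts. After 30 min at 37°C, compound was added to the donor side (apical for A-to-B, basolateral for B-to-A). Receiver sampled at 0, 1, 2, 3 h; analysed by HPLC.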

The nature of data set [12]: Apparent permeability from basolateral to apical side in human Caco2 cells. As to conditions: Caco-2, read-out: permeability. The format is ADME, cell-based. Summed up: as §3
(Passage across Caco-2 layers is used to estimate intestinal permeability.)

Data set [13] can be described thus: Clearance in human liver microsomes. The format is ADME, Microsome. The note with it: read-out: QH. Summed up: (§4)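 Male liver microsomes (Sprague-Dawley rat, beagle dog, human, rhesus monkey) at 1 mg microsomal protein in 1 ml of 0.066 M Tris pH 7.4 with 2.5 mM NADPH. Initial compound concentration was 2 μM. Incubations ran at 37°C and were started with NADPH. Samples were taken at 0, 10 and 20 min and quenched with an equal volume of 1:1 acetonitrile-methanol. Supernatants were analysed by HPLC and clearance calculated by the Obach method.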
On the technique in general: Liver microsomes are vesicles of endoplasmic reticulum, rich in cytochrome P450 enzymes.

A short description of data set [14]: Clearance in Sprague-Dawley rat liver microsomes. It is filed as ADME, Microsome. The note with it: read-out: QH. Summed up:
as §4

Structures are written as SMILES. Some results are limits rather than exact numbers.

Sequence of Neutrophil elastase (P08246 whole entry): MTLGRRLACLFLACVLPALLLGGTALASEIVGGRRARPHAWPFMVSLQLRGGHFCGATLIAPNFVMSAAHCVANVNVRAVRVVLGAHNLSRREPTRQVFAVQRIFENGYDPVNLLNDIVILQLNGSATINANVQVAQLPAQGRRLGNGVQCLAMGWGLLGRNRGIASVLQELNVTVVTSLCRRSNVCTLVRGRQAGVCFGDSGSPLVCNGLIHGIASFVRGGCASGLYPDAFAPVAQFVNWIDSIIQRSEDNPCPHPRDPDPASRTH

For `CCC[C@H](NC(=O)[C@@H]1[C@H]2CCC[C@H]2CN1C(=O)[C@@H](NC(=O)[C@@H](NC(=O)c1cnccn1)C1CCCCC1)C(C)(C)C)C(=O)C(=O)NC1CC1`, the Ki in [1] came to 0.0032 µM; with Hepatitis C virus [2], 0.0044 µM; in [3] it was 0.015 µM; in [4], 0.073 µM; in data set [5] it was 0.16 µM; in data set [6] it was 0.05 µM. In addition, the Ki in data set [7] was determined as 0.0045 µM; in [8], 0.11 µM. The IC50 (as a rule, the concentration needed to halve the response being measured) against Neutrophil elastase was found to be 0.68 µM; at Cathepsin B, 2.3 µM. Besides, in the data set on Huh-7, the CC50 – broadly, the concentration at which the toxic effect on the cells reaches its halfway point – stood at 37 µM. Also, the half-maximal effective concentration (EC50) – broadly, the concentration at which the effect is half-maximal – in the data set on Hepatitis C virus [9] was found to be 0.7 µM; with Hepatitis C virus [10] it was 0.54 µM. The Papp A→B in data set [11] came out at 41 nm/s. Besides, in [12], the Papp B→A came out at 230 nm/s. The hepatic extraction ratio worked out at 0.64 in [13] and 0.41 in data set [14].
Turning to `CC(C)(C)NC(=O)N[C@H](C(=O)N1C[C@H]2[C@@H]([C@H]1C(=O)NC(CC1CCC1)C(=O)C(N)=O)C2(C)C)C(C)(C)C` (stereo partly specified) [BOCEPREVIR], the Ki worked out at 0.0011 µM in [1]; 0.002 µM in the data set on Hepatitis C virus [2]; 0.0073 µM in data set [3]; 0.028 µM in data set [4]; 0.023 µM in data set [5]; 0.0086 µM in [6]. The results for the Ki in data set [7] and in data set [8] were 0.0023 µM and 0.018 µM, respectively. Further, the figures for the IC50 on Neutrophil elastase and on Cathepsin B were 17 µM and 6.2 µM, respectively. This compound showed a CC50 with Huh-7 of more than 70 µM. Moreover, the concentration giving a half-maximal response (EC50) in the data set with Hepatitis C virus [9] amounted to 0.55 µM. The Papp A→B in data set [11] turned out to be 6 nm/s. The Papp B→A in data set [12] is 230 nm/s.
